Measured values collected from several papers.
Compare with care: the assays were run in different laboratories.
Target: Serine/threonine-protein kinase WNK3 (WNK3, Homo sapiens, UniProt Q9BYP7)

The remaining signal of `N#CCCc1ccc2c(c1)-c1[nH]c3ccc([N+](=O)[O-])cc3c1CC(=O)N2` is reported as 96.5% (cell-free assay; 0.5 µM).
With `CCCS(=O)(=O)Nc1ccc(F)c(C(=O)c2c[nH]c3ncc(-c4ccc(Cl)cc4)cc23)c1F` the inhibition was < 10% (enzyme activity, inhibitor; 1 µM).
`CC(C)(C)c1nc(-c2cccc(NS(=O)(=O)c3c(F)cccc3F)c2F)c(-c2ccnc(N)n2)s1` has a remaining activity of 89% (enzyme activity, inhibitor, radiometric; 1 µM).
`CN(C)C(=O)Cn1cc(-c2nc([C@@](C)(c3ccc(-c4cnc(N)nc4)cc3)C3CC3)no2)cn1` has a remaining binding of 76% (cell-free assay, competition with immobilised ligand; 1 µM).
With `CCN(CC)CCNC(=O)c1c(C)[nH]c(/C=C2\C(=O)Nc3ccc(F)cc32)c1C` the inhibition was 7% (enzyme activity, inhibitor; 10 µM).
`O=c1nc(-c2ccccn2)sc2ccccc12` gave a remaining binding of 100% (binding, competition with immobilised ligand; 1 µM).
`COc1cc(Cl)c(C(=O)N[C@@H](CN[C@H]2CC[C@@H](N)CC2)Cc2ccc(C#N)cc2)cc1-c1ccc(CN[C@H](C)c2ccc(C)cc2)o1` gave a remaining activity of 99% (enzyme activity, inhibitor; 1 µM).
With `O=C(Nc1cnn(-c2csc(C(=O)NC3COC3)c2)c1)Nc1ccccc1Cl` the remaining activity was 99.5% (enzyme activity, inhibitor; 5 µM).
`CNC(=O)c1cc(Oc2ccc(NC(=O)Nc3ccc(Cl)c(C(F)(F)F)c3)cc2)ccn1` has an inhibition of -4% (enzyme activity, inhibitor; 10 µM).
`CN1CC(Oc2cnc(C#N)cc2-c2ccn3nc(NC(=O)C4CC4)cc3c2)C1` gave an inhibition of -5% (enzyme activity, inhibitor; 1 µM).
`O=C1NC(=O)c2cc(Nc3ccc(F)cc3)c(Nc3ccc(F)cc3)cc21` has a remaining signal of 92.7% (cell-free assay; 0.5 µM).
The remaining binding of `C[C@H](c1ccnc(Nc2nc3ccc(-c4cc(N(C)C)ncn4)cc3[nH]2)c1)N1CCN(C(=O)CC(F)(F)F)CC1` is reported as 100% (cell-free assay, competition with immobilised ligand; 0.1 µM).
`Cc1sc(C(=O)NC2COC2)cc1-n1cc(NC(=O)Nc2c(F)cccc2Cl)cn1` gave a remaining activity of 102% (enzyme activity, inhibitor; 10 µM).
The remaining binding of `CCC(=N\O)/C(C)=C/c1ccc(F)cc1` is reported as 75% (cell-free assay, competition with immobilised ligand; 1 µM).
The inhibition of `Cc1ccc(Nc2nccc(N(C)c3ccc4c(C)n(C)nc4c3)n2)cc1S(N)(=O)=O` is reported as 33% (enzyme activity, inhibitor; 10 µM).
For `FC(F)(F)c1ccc2c(c1)nc(-c1cccnc1)n2C1CC1`, the remaining binding was 100% (cell-free assay, competition with immobilised ligand; 1 µM).
With `CCN(CC)c1ccc(C2=NNC(=O)CC2C)cc1[N+](=O)[O-]` (centres unmarked) the remaining activity was 105% (enzyme activity, inhibitor; 10 µM).
